Assays:
[1] = target: T1, Oxysterols receptor LXR-beta (Homo sapiens, UniProt P55055); test: Activation of LXRbeta co-transfected in COS7 cells with RXRalpha by reporter transactivation assay; format: functional, cell-based, COS-7
T1 sequence (P55055 whole entry): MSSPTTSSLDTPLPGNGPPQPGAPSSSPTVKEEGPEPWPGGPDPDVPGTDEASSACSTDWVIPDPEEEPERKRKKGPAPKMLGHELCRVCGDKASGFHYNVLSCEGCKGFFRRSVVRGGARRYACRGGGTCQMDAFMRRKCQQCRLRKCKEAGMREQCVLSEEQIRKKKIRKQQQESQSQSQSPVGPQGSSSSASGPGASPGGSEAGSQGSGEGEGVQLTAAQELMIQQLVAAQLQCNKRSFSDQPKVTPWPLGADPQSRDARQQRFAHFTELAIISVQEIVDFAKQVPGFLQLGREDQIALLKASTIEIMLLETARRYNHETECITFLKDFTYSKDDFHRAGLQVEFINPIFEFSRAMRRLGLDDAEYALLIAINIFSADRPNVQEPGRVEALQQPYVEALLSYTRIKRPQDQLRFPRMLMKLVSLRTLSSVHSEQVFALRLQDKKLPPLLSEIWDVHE
Procedure, shortened: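 Cells exposed to vehicle or compound for 16 h; LXR reporter activation read as luciferase activity in cell lysate. EC50 derived from means of quadruplicate samples, single experiment.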

THP-1 [2] = test: Ratio of induction of cholesterol efflux in THP1 cells at 10 uM to control after 18 hrs; format: functional, Homo sapiens
THP-1 [3] = test: Induction of cholesterol efflux in THP1 cells after 18 hrs; format: functional, cell-based; settings: Homo sapiens, THP-1, 18 h
THP-1 [4] = test: Ratio of induction of ABCA1 gene expression in THP1 cells at 10 uM to control; format: functional, Homo sapiens
HepG2 (Homo sapiens) = test: Ratio of induction of SREBP1c gene expression in HepG2 cells at 10 uM to control
[5] = target: T2, Oxysterols receptor LXR-alpha (Homo sapiens, UniProt Q13133); test: Agonist activity at LXRalpha LBD by HTRF cofactor peptide recruitment assay; format: functional
T2 sequence (Q13133 whole entry): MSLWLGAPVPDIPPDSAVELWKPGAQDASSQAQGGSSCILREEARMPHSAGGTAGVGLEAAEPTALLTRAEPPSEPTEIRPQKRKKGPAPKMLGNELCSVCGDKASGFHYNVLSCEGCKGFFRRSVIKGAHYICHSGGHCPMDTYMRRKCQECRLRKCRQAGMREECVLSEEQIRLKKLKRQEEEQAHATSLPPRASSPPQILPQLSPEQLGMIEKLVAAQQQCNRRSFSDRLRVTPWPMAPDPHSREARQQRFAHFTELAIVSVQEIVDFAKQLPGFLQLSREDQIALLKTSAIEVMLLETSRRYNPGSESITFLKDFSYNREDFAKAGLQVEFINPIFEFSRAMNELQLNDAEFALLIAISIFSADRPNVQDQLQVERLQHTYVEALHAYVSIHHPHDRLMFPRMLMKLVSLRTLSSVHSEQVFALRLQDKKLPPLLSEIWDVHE

HepG2 = test: Ratio of induction of lipogenesis in HepG2 cells at 10 uM to control after 24 hrs; format: functional, Homo sapiens
[6] = target: T1, Oxysterols receptor LXR-beta; test: Agonist activity at LXRbeta LBD by HTRF cofactor peptide recruitment assay; format: functional

| EC50 [1] [nM] | EC50 (THP-1 [3]) [nM] | EC50 [5] [nM] | EC50 [6] [nM] | Structure (SMILES) | Ratio (THP-1 [2]) | Ratio (THP-1 [4]) | Ratio (HepG2 (Homo sapiens)) | Ratio (HepG2) |
| --- | --- | --- | --- | --- | --- | --- | --- | --- |
| 52 | 210 | 570 | 90 | CC(C)(C)OC(=O)n1c(-c2ccc3c(c2)CC(NS(=O)(=O)c2c(F)cccc2F)C3)cc2ccccc21 (centres undefined) | 1.7 | 7.5 | 3 | 3.2 |
| 363 | 570 | 540 | 110 | CC(C)(C)OC(=O)n1c(-c2ccc3c(c2)CC(NS(=O)(=O)c2cccs2)C3)cc2ccccc21 (centres undefined) | 1.5 | 7.3 | 2.9 | 1.7 |
| 120 | 570 | 4300 | 460 | CC(C)(C)OC(=O)n1c(-c2ccc3c(c2)CC(NS(=O)(=O)c2ccc(F)cc2)C3)cc2ccccc21 (centres undefined) | 1.7 | 11.4 | 2 | 2 |

— ChEMBL document CHEMBL1139922, “Discovery and structure-activity relationship studies of indole derivatives as liver X receptor (LXR) agonists” (Bioorg Med Chem Lett, 2007)
